Most compounds without a hit are left out; they make up all but 2% or so of the library.
Runt-SMMHC FRET: inhibitors of human RUNX1 Runt domain binding to CBFb-SMMHC. Q01196+Q13951. Cerulean-Runt/Venus-CBFb-SMMHC FRET ratio 530/480, 1 h. inhibition, % at 20 µM. 220,000 compounds, 0.74% hits. AID 1434;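 active means mean inhibition across duplicate retests at 20 µM reaching about 50%, limit read from the data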;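 further: 0% = DMSO wells and 100% = wells with excess untagged CBFb-SMMHC; inhibitors lower the FRET ratio by blocking Runt binding to CBFb-SMMHC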
Target sequence (Q01196 whole entry, looked up, the tested form may be a part): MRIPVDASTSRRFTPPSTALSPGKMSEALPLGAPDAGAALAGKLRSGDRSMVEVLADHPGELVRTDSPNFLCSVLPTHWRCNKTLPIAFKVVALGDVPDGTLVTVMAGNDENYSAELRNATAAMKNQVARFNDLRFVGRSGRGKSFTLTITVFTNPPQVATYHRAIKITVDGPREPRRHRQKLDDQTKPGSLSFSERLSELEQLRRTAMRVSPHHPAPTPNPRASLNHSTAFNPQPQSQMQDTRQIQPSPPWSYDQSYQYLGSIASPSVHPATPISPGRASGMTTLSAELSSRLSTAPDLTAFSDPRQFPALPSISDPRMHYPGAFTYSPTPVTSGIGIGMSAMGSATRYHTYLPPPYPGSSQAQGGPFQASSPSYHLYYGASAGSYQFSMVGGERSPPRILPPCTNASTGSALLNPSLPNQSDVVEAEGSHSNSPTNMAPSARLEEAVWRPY
Target sequence (Q13951 whole entry, looked up, the tested form may be a part): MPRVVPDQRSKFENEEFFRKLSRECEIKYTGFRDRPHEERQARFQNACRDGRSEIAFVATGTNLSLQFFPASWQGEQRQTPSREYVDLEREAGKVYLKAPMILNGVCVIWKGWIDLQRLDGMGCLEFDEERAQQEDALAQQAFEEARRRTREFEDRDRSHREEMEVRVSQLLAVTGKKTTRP
Runt-CBFb FRET: inhibitors of human RUNX1 Runt domain binding to CBFb | Q01196+Q13951 | Cerulean-Runt/Venus-CBFb FRET ratio 530/480, 1 h | inhibition, % at 20 µM | 220,000 compounds, 0.46% hits | AID 1496;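 active means inhibition over about 50% at 20 µM in the single-dose screen, limit read from the data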;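 further: 0% = DMSO wells and 100% = excess unlabeled CBFb competitor control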
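test system = Cerulean-Runt domain fusion protein, energy donor | probe or stimulus = Venus-CBFb binding partner, 100 nM | incubation = two 1 h room-temperature incubations shielded from light | detection = fluorescence energy transfer, 422 nm excitation, 530/480 nm emission | measure = loss of energy transfer signal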
MEX-5 binding: C. elegans MEX-5 TCR-2 RNA binding activity | AID 1832 | 300,000 compounds, 0.38% hits | activity score (negative = inhibition of binding), % at 10 µM | MEX-5/FITC-TCR2 RNA binding, fluorescence polarization; stronger effect = lower value | Q9XUB2;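 active means inhibition past about -25% in most replicates, and total fluorescence under double the plate's negative control median, limit read from the data; inconclusive means replicates evenly split on the limit, or fluorescence at least double controls; inactive means too little inhibition in most replicates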;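 further: 0% = DMSO and -100% = 5 µM competing unlabeled TCR2 RNA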
PKD1 kinase inh: PKD1 (human) kinase inhibition. Q15139. PKD1 kinase fluorescence polarization assay. inhibition, % (test concentration not listed). 200,000 compounds, 0.056% hits
EBV gp42 inh: inhibitors of Epstein-Barr virus glycoprotein 42; Q1HVG2; Fluorescence polarization binding assay, mP read-out; inhibition, % (tested at 21.74 µM); 220,000 compounds, 0.42% hits; AID 1085
RanGTP-Imp inh: disruptors of Ran-importin-beta complex formation – biochemical, FRET, CFP-Ran, YFP-importin-beta, homogeneous, primary screen. cell-free CFP-Ran/YFP-importin-beta FRET ratio. inhibition, % (concentration not given with the values). AID 2216. 300,000 compounds, 1.1% hits;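 active means more than half of the replicate wells show a fall in the fluorescence ratio signal beyond about 16%, limit read from the data, passing the limit was not always enough; inconclusive means exactly half of the replicate wells pass the set limit; inactive means fewer than half of replicates pass the limit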;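 further: 0% = DMSO wells and 100% = Ran loaded with GDP instead of GTP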
The depositor's hits bear a star; u = inconclusive; x = no result shown. Unless noted, no stated cut-off is given here; in the data, active means inhibition above about 50%; inactive means the rest.

SMILES | Runt-SMMHC FRET | Runt-CBFb FRET | MEX-5 binding | PKD1 kinase inh | EBV gp42 inh | RanGTP-Imp inh
Cc1cc(NCCCO)n2c(nc3ccccc32)c1C#N | 38.9 | 10.5 | 1.0 | 0.1 | -1.5 | 55.7*
CC(=O)Oc1ccc(C(=O)Nc2cccnc2)cc1 | x | x | -0.6 | x | x | -0.6
C=CCOc1ccc(/C=C(\C#N)C(=O)Nc2ccccn2)cc1 | x | x | 0.3 | x | x | 17.1*
CCc1cc(=O)oc2cc(OC(=O)CN3C(=O)NC4(CCCC4)C3=O)ccc12 | x | x | -0.4 | x | x | 3.4
O=C1N=C(N2C=CC(=C3C=CNC=C3)C=C2)/C(=C/N=NC(=O)c2ccccc2O)S1 | x | x | -46.2* | x | x | -7.4
CC1CCCCN1C(=O)COC(=O)C1CCN(S(=O)(=O)c2c(Cl)cccc2Cl)CC1 (stereo not drawn) | x | x | -4.6 | x | x | u
CCNC(=O)/C(C#N)=C/c1c(N2CC(C)OC(C)C2)nc2ccccn2c1=O (stereo not drawn) | 77.2* | 104.1* | -0.3 | -9.2 | 7.3 | -0.1
COCCNC(=S)NCCCNc1nc2cc3c(cc2cc1C#N)OCO3 | 48.5 | 15.1 | 0.3 | 2.3 | -22.1 | 87.5*
Cc1cc(/C=C2\SC(=S)NC2=O)c(C)n1-c1ccccc1 | 17.3 | 25.5 | -2.8 | x | 41.0 | 9.3
COC(=O)C1=CN(c2ccc(F)cc2)C=C(C(=O)OC)C1c1cccc([N+](=O)[O-])c1 | x | x | -1.0 | x | x | -0.1
Cc1nnc(SCc2nnc(-c3cccs3)o2)n1C | -3.2 | 0.6 | -2.6 | 3.4 | -19.2 | 2.6
CN1C(=O)c2ccccc2NC(=O)[C@]12O[C@@H]2c1cccc(O)c1 | -12.4 | -1.1 | -43.8* | x | 16.3 | -4.7
Cc1ccnc(NC(=O)C(C)N2C(=O)c3ccccc3S2(=O)=O)c1 (stereo not drawn) | x | x | -11.3 | x | x | -6.3
COC(=O)Cc1c(C)c2ccc(O)c(CN3CCCC(C)C3)c2oc1=O (stereo not drawn) | 111.6* | 98.1* | 1.2 | 5.2 | -4.7 | 21.9*
CCCn1c(=N)c(S(=O)(=O)c2ccc(F)cc2)cc2c(=O)n3ccccc3nc21 | x | x | -6.9 | x | x | 176.5*
CCCCC1=CC2=CC(=O)C(C)(OC(=O)C3CCCC3)C(=O)C2=CO1 (stereo not drawn) | 18.7 | -2.2 | -10.1 | x | -0.1 | -11.6
COc1ccc(NC(=O)Nc2ccccn2)cc1OC | -3.6 | -0.7 | -1.7 | x | -20.0 | 27.2*
COc1ccc(Nc2nc3ccccc3nc2NS(=O)(=O)c2cccs2)c(OC)c1 | -8.3 | -6.7 | -40.0* | x | 22.5 | 9.9
N#CC1=C(N)Oc2cc(N)ccc2C1C1CCCCC1 (stereo not drawn) | 81.6* | 50.5* | 2.5 | -0.8 | 1.0 | 96.6*
COc1cc(/C=C2\CCCc3c2nc2ccccc2c3C(=O)O)cc(OC)c1O | 23.0 | 42.7 | -10.8 | x | -6.0 | -4.7
CCOC(=O)/C(C#N)=C/c1c(Oc2cccc(C)c2)nc2c(C)cccn2c1=O | 63.3 | -4.7 | -2.5 | -1.1 | -29.9 | -5.6
CC(=O)NC12CC3CC(C1)CC(C(=O)Nc1nc4c(C)cccc4s1)(C3)C2 | x | x | 0.6 | x | x | 0.2
CCn1nc(NS(=O)(=O)c2ccccc2)c2cc3ccccc3nc21 | x | x | -0.3 | x | x | 1.7
CCN1CC=C2C(C#N)=C(N)C(C#N)(C#N)C(CCc3ccccc3)C2C1 (stereo not drawn) | 37.9 | 108.2* | x | 8.0 | 81.1* | x
CCCc1[nH]nc2c1C(c1ccoc1)C(C#N)=C(N)O2 (stereo not drawn) | -0.7 | -1.7 | 1.7 | -3.9 | -8.2 | u
SMILES | Runt-SMMHC FRET | Runt-CBFb FRET | MEX-5 binding | PKD1 kinase inh | EBV gp42 inh | RanGTP-Imp inh
Cc1ccc2nc3c(cc(C#N)c(=N)n3CCCN3CCOCC3)c(=O)n2c1 | x | x | x | 5.0 | x | x
COc1ccc(/C=N/N=C2/NC(=O)CC(C(=O)O)S2)cc1 (stereo not drawn) | -39.9 | -3.4 | 0.5 | -3.5 | -0.3 | 1.9
O=C(Cc1ccc(Cl)cc1Cl)OCC(=O)N1CCCCC1 | x | x | 3.3 | x | x | 1.6
CC(=O)n1c2c(c3ccccc31)OC(N)=C(C#N)C2c1ccc(C(C)C)cc1 (stereo not drawn) | -7.1 | -7.3 | 0.4 | -6.9 | -16.9 | 31.1*
Cc1ncc(/C=C2\C(=O)Nc3ccccc32)[nH]1 | -10.2 | -2.3 | -40.1* | x | -3.9 | 0.5
COc1ccc(C2NC(c3ccc(OC)cc3OC)C(C)C(=O)C2C)c(OC)c1 (stereo not drawn) | -0.3 | -2.2 | 0.8 | -1.9 | -6.5 | 116.3*
N#Cc1ccccc1OCCCN1CCC(Cc2ccccc2)CC1 | x | x | -1.0 | x | x | -2.2
O=C(CCNS(=O)(=O)c1ccc(Br)cc1)NCc1ccc(Cl)cc1 | x | x | 1.1 | x | x | 5.6

Bioassay records from PubChem.
